SENP1 FRET inh – blocks the human SENP1 SUMO protease catalytic domain. recombinant SENP1 catalytic domain, CyPet-SUMO1-YPet FRET cleavage. Q9P0U3. inhibition, % at 10 µM. actives 0.21% (n = 360,000);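 active means inhibition at least 30% at 10 µM, raw YFP signal under a set limit, fluorescence ratio 0.5 to 1.5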;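 further: 0% = enzyme with DMSO and 100% = no enzyme wells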
Target sequence (Q9P0U3 419-644 limits assumed): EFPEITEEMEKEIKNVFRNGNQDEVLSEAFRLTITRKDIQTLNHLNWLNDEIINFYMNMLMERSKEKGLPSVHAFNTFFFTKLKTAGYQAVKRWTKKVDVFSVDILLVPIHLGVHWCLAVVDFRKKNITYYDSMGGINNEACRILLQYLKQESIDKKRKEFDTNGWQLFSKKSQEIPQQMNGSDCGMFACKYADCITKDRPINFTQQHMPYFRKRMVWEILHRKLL
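Material: hSENP1 catalytic domain, recombinant; medium: Tris pH 8 with BME, BSA, NP40 and catalase; compound: single concentration of 10 µM compound, 0.5% DMSO final; technique: FRET read of cyan and yellow fluorescence; timing: 50 min enzyme reaction, room temperature, light-protected; reagent: SFCypet-SUMO1-SFYpet substrate at 25 nM; control set: no-enzyme low, enzyme-DMSO high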
HSP90 refold inh – blocks HSP90-mediated luciferase refolding in reticulocyte lysate; Rabbit reticulocyte lysate, luciferase refolding luminescence, 3 h; inhibition, % at 5.6 µM; actives 0.91% (n = 290,000);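 active means inhibition above the screen-wide mean plus 3 SD, computed separately per campaign, cut at about 16% in these data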;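 further: 0% = DMSO wells and 100% = 60 µM geldanamycin wells; inhibitors lower the luminescence because luciferase stays unfolded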
SENP6 block – blocks the human protease SENP6. inhibition, % at 10 µM. Recombinant SENP6 catalytic domain, aminoluciferin luminescence. actives 1.8% (n = 330,000). AID 2599;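 active means inhibition above about 50% at the single tested dose, limit read from the data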;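 further: plate controls were DMSO wells with enzyme for no effect and DMSO wells lacking enzyme for full effect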
SENP8 block-1 – blocks human SENP8 cleavage of Nedd8 substrate | Q96LD8 | recombinant SENP8, Nedd8 substrate fluorescence | inhibition, % at 20 µM | actives 0.64% (n = 360,000); in the data active means inhibition mostly above about 40%, no sharp cut-off; inactive means mostly below about 27%
Target sequence (Q96LD8 whole entry, looked up): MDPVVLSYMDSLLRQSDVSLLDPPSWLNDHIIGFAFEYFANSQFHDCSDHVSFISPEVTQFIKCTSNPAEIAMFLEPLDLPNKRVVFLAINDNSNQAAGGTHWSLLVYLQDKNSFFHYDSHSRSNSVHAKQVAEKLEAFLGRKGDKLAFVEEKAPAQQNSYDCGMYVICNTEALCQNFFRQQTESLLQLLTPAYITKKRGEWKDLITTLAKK
SENP7 inh – inhibitors of human SENP7 protease. recombinant SENP7, Z-RLRGG-aminoluciferin luminescence, 40 min. actives 1.5% (n = 330,000). Q9BQF6. AID 434973. inhibition, % at 5 µM;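 active means inhibition above about 50% at the single test dose, limit read from the data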;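 further: plate controls were DMSO with enzyme for no effect and no enzyme buffer wells for full effect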
SENP8 block-2 – blocks the human protease SENP8; Q96LD8; purified SENP8, Z-RLRGG-aminoluciferin cleavage, luminescence; inhibition, % at 10 µM; actives 1.2% (n = 330,000); AID 2540; in the data active means inhibition above about 50%
Numbers without * were called inactive; nt = no result given. Rows were chosen to be rich in hits. Some 2.9% of all compounds tested hit in one or more screens of this group.

SMILES | SENP1 FRET inh | HSP90 refold inh | SENP6 block | SENP8 block-1 | SENP7 inh | SENP8 block-2
Cc1c(CC(=O)O)c(=O)oc2cc(OCc3ccc(Br)cc3)ccc12 | 1.4 | 16.9* | 17.0 | -285.2 | 3.2 | 4.3
COc1ccc(N=Nc2ccc(N)nc2N)cc1 | -14.9 | 3.5 | 77.8* | 4.0 | 77.8* | 72.7*
COc1ccc(N=Nc2cc(OC)c(N)cc2OC)cc1 | 5.6 | nt | nt | 41.9* | nt | nt
O=c1nc(Nc2cccc(Cl)c2)oc2cc(Cl)oc(=O)c12 | -139.6 | 0.7 | 95.5* | -16.6 | -6.1 | 95.4*
CC(=O)C1CCC2C3CCC4=CC(=O)C=CC4(C)C3C(=O)CC12C (centres undefined) | 2.9 | nt | nt | 4.7 | nt | nt
CCC(C)[C@H](N)C(=O)NC[C@H]1CC[C@H](C(=O)N[C@@H](Cc2ccccc2)C(=O)O)CC1 (some centres undefined) | 3.3 | -3.3 | 11.2 | 21.2 | -5.4 | -2.9
COCCNC(=O)C1(C)CCCN(C(=O)c2c(-c3ccccc3)noc2C)C1 (centres undefined) | -0.2 | nt | nt | 19.6 | nt | nt
O=C1C(=Cc2cccn2-c2ccc(O)cc2)C(=O)c2ccccc21 | 57.7 | -1.4 | 6.3 | 27.9* | 2.5 | 5.1
O=C(Cc1ccc(F)cc1)OCC(=O)c1cc2ccccc2o1 | -0.4 | 16.2* | -8.2 | 6.3 | 6.0 | -4.1
CCN(CCCNc1cc2c(c(N)c1S(=O)(=O)O)C(=O)c1ccccc1C2=O)c1ccccc1 | 0.4 | nt | nt | 57.3* | nt | nt
O=C(Nc1ccc2c(c1)Cc1cc([N+](=O)[O-])ccc1-2)C(F)(F)F | -5.6 | nt | nt | 0.5 | nt | nt
CC(=O)OC(C(=O)Nc1nccs1)c1ccccc1 (centres undefined) | 2.8 | 6.9 | 0.5 | 12.7 | 0.5 | 5.0
CN(C)C(/C=C/Nc1ccc(C#N)cc1)=C(C#N)C#N | -8.1 | 0.5 | -1.7 | 21.6 | 100.1* | 1.4
COc1ccc(S(=O)(=O)/N=C2\C=C(Nc3ccc(O)cc3)C(=O)c3ccccc32)cc1 | 2.1 | 95.6* | 93.5* | 90.0* | 86.6* | 94.6*
CCOC(=O)c1cc(-c2ccccc2)n(Cc2cc(CC)no2)n1 | -0.1 | nt | -10.8 | 12.8 | 6.2 | -15.1
COc1cccc2cc(-c3ccccc3)c(=O)oc12 | 1.5 | -3.2 | 42.0 | -74.4 | 75.0* | 65.8*
O=C(Nc1ccccc1C(F)(F)F)c1cc(-c2ccco2)on1 | 0.2 | -3.2 | -15.1 | 5.0 | 2.2 | -0.7
CCOC(=O)c1cc2c(=Cc3ccc(N(C)C)cc3)c3ccccc3n2[n+]1C | 43.7 | nt | nt | 91.2* | nt | nt
Cn1ncc(Cl)c1C(=O)Nc1nc2ccc(Cl)cc2s1 | 2.2 | -4.5 | 98.2* | -56.0 | 97.6* | -4.8
COc1cc(/C=C2/C(=O)N(c3ccc([N+](=O)[O-])cc3)N=C2N2CCOCC2)ccc1O | 4.5 | 5.3 | 42.3 | 63.9* | 21.2 | -1.0
O=C1/C(=N\S(=O)(=O)c2cccs2)C([n+]2cccc(Cc3ccccc3)c2)=C([O-])c2ccccc21 | 16.3 | 5.4 | 49.0 | 77.3* | 30.3 | 30.8
Clc1ccccc1OCc1nc(-c2ccccn2)no1 | 0.6 | 7.7 | 86.0* | 25.9 | 84.2* | 68.6*
C/C(=N\NC(=O)c1ccc(Br)cc1)C1C(=O)c2ccccc2C1=O | 1.7 | -1.0 | 97.2* | 17.7 | 56.6* | 94.3*
COC(=O)c1sccc1NC(=O)c1cc2c(s1)CCCC2 | 1.2 | -2.2 | 42.8 | -97.9 | 55.5* | 29.3
O=c1oc2ccccc2c(NC(c2ccccc2)c2ccccc2)c1[N+](=O)[O-] | -0.2 | -0.5 | -20.1 | 12.6 | -11.3 | -11.3
SMILES | SENP1 FRET inh | HSP90 refold inh | SENP6 block | SENP8 block-1 | SENP7 inh | SENP8 block-2
O=C(C1CC(=O)N(C2CCCCC2)C1)N1CCN(c2cccc(C(F)(F)F)c2)CC1 (centres undefined) | 1.7 | 0.0 | -6.4 | 7.3 | 3.3 | -6.1
CCN(CC)S(=O)(=O)c1ccc(N2CCCCC2)c(NC(=O)C2=COCCO2)c1 | 1.5 | nt | -20.2 | 11.0 | 1.1 | -1.4
CC#CC(=O)N1CCCC(Cc2cccc(OC)c2)(C(=O)OCC)C1 (centres undefined) | 0.0 | -5.5 | -3.1 | 4.8 | -8.1 | -13.5
COc1ccc(OC)c2c1C(=O)c1ccccc1C2=O | nt | -1.1 | 14.4 | nt | 11.5 | 7.1
Oc1ccccc1N=Nc1nc(-c2ccccc2)c(-c2ccccc2)[nH]1 | 48.1* | -0.5 | -0.4 | 50.9* | 9.1 | 4.2
CCCCc1nnc(NC(=O)Cn2cnc3ccccc3c2=O)s1 | -0.6 | -0.1 | -6.4 | 13.6 | -8.6 | 2.6
COCCN(C(=O)CSc1nnc(-c2cccs2)n1N)c1c(N)n(Cc2ccccc2)c(=O)[nH]c1=O | -0.4 | -3.0 | -4.9 | 7.0 | 5.6 | 5.9
COc1ccc(C(=O)O/N=C(/c2ccccc2)c2ccncc2)cc1 | 5.6 | -0.6 | -5.2 | 11.6 | -1.4 | -8.4
Oc1ccc2ccccc2c1C=NCc1ccccc1 | -20.1 | 9.7 | 60.3* | 5.5 | 13.8 | 13.6
O=C(OCc1cc(=O)n2ccsc2n1)c1ccc(OC(F)F)cc1 | -0.9 | nt | -5.6 | -75.4 | -3.0 | -5.2
O=C(NC1CCCC1)N[C@@H]1C=C[C@@H](CC(=O)N2CCOCC2)O[C@@H]1CO | 0.7 | nt | nt | 20.2 | nt | nt
CCN1C(=C(C#N)C#N)C=Cc2ccccc21 | -0.4 | -1.8 | -8.2 | 14.4 | -4.9 | -3.1
COC1=C(Br)C(=O)c2nc(C)ccc2C1=O | 6.6 | nt | nt | 86.0* | nt | nt
Cc1ccc(/C=C/C(=O)OCC(=O)NCc2cccs2)o1 | 2.6 | nt | -12.9 | -1.5 | -3.6 | 3.1
CN(C)/N=C/C=C1\CCC/C(=C/c2cccs2)C1=O | 33.8 | -1.3 | 1.9 | 8.1 | 5.8 | -5.6
Cc1onc(-c2ccccc2)c1C(=O)Nc1ncc([N+](=O)[O-])s1 | -43.1 | -4.0 | 1.9 | 17.5 | -1.6 | 10.0
Cc1nc(-c2ccccc2)sc1C(=O)O | 0.3 | 2.2 | 42.8 | 9.2 | 35.7 | 39.7
CCN(C(=O)COC(=O)C1CCC(C(C)(C)C)CC1)c1c(N)n(Cc2ccccc2)c(=O)[nH]c1=O (centres undefined) | -1.6 | nt | nt | 2.7 | nt | nt
O=C1/C(=C/c2cccs2)SC(=S)N1c1cccc(O)c1 | 2.0 | 7.5 | -21.9 | 47.8* | -14.0 | -6.5
O=C(CCc1ccccc1)Nc1ccc2ccccc2n1 | 1.8 | -2.7 | -35.8 | -3.8 | 14.4 | -0.4
Oc1ccc(Br)cc1/C=N/N1CCCCC1 | -1.2 | 0.3 | 94.3* | 14.6 | 53.3* | 84.5*
CC(C)(C)Cc1c(-c2ccc(F)cc2)nc2ccc(Br)cn12 | -2.4 | nt | nt | 16.2 | nt | nt
COC(=O)c1ccc(C(=O)OC)c(NC(=O)COC(=O)CCOc2ccc(C)cc2)c1 | -0.8 | nt | -3.2 | -79.5 | -13.5 | -18.1
Cc1nn(-c2ccccc2)c(N2CCCC2)c1/C=N/Nc1ccc(S(N)(=O)=O)cc1[N+](=O)[O-] | 3.6 | 3.4 | -22.7 | 47.6* | -5.9 | 0.6
CN(C)c1ccc(C(=O)Nc2ccc(CN3CCS(=O)(=O)CC3)cc2)cc1 | -0.4 | -1.7 | -42.3 | -8.9 | 3.0 | 3.1
Cc1cc2c(cc1C)C(=O)C(Br)=C(N)C2=O | 5.3 | nt | nt | 78.7* | nt | nt
